Test results from ChEMBL document CHEMBL1138519, “Modulating retinoid X receptor with a series of (E)-3-[4-hydroxy-3-(3-alkoxy-5,5,8,8-tetramethyl-5,6,7,8-tetrahydronaphthalen-2-yl)phenyl]acrylic acids and their 4-alkoxy isomers” (J Med Chem, 2009).
Activity calls are given as the source filed them. No cut-off for these calls is given here.

Columns and labels:
[1] = biological target: T1, Retinoic acid receptor alpha/Retinoid X receptor alpha (Homo sapiens) (UniProt P10276+P19793); assay: Activity at RARalpha/RXRalpha ligand binding domain assessed as stabilization of RXR helix H12 by fluorescence anisotropy; assay type: protein-complex assay
Method in brief: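 RARα-RXRα LBD heterodimer, 0.120 µM, carrying a fluorescent dye attached to the RXRα C-terminus. Steady-state anisotropy was read with excitation at 470 nm and emission at 530 nm, with ligand at saturating concentration. At least three independent measurements were made per sample.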

[2] = biological target: T2, Retinoic acid receptor RXR-beta (Homo sapiens) (UniProt P28702); assay: Activity at Gal4-tagged human RXRbeta receptor expressed in human HeLa cells assessed as relative transcriptional activity by luciferase reporter assay relative to CD3254; assay type: cell-based; parameters: concentration or dose not given beside the values
T2 sequence (whole entry): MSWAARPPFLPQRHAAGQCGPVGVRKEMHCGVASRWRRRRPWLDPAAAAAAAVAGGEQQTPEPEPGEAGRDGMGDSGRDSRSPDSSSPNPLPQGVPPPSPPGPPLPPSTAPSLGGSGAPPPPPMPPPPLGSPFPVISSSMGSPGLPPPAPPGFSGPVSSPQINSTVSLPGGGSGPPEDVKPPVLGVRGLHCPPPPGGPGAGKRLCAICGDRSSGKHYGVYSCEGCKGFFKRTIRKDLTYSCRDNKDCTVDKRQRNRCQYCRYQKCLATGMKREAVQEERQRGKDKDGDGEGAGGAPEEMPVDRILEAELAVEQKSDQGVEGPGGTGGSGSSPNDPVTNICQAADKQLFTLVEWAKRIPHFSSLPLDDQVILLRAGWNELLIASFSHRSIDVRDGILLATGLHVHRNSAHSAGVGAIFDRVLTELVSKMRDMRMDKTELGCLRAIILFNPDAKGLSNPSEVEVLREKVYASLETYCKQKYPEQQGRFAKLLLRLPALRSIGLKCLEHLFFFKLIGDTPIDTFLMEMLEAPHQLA
Method in brief: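 HeLa cells stably carrying a Gal4-hRXRβ chimera (RXRβ LBD fused to the GAL4 DBD) and a (Gal4)5-β-globin-luciferase reporter. Cells were grown in DMEM with 5% FCS plus G418, puromycin, hygromycin and gentamycin. They were exposed to increasing compound concentrations for 16 h at 37 °C and 5% CO2, then washed, lysed, and read for luciferase luminescence (RLU).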

[3] = biological target: T2, Retinoic acid receptor RXR-beta (Homo sapiens); assay: Antagonist activity at Gal4-tagged human RXRbeta receptor expressed in human HeLa cells assessed as inhibition of CD3254-induced transcription at >=10 uM by luciferase reporter assay; assay type: functional, cell-based
Method in brief: (§1)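 Gal4-hRXRβ/(Gal4)5-β-globin-luciferase HeLa reporter cells, maintained in DMEM with 5% FCS and selection antibiotics. Cells were co-treated for 16 h at 37 °C with 3 nM of the reference RXR agonist and increasing compound concentrations. After lysis, luciferase was read as RLU to measure antagonism of agonist-induced transcription.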

[4] = biological target: T1, Retinoic acid receptor alpha/Retinoid X receptor alpha (Homo sapiens); assay: Activity at RARalpha/RXRalpha ligand binding domain assessed as stabilization of RXR helix H12 by fluorescence anisotropy in presence of up to 10 uM coactivator peptide TIF-NR2; assay type: protein-complex assay
Method in brief: (§2)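 Heterodimer (0.120 µM, dye on the RXRα C-terminus) with 10 µM ligand. Anisotropy was read at excitation 470 nm and emission 530 nm, with at least three independent measurements.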

[5] = biological target: T2, Retinoic acid receptor RXR-beta (Homo sapiens); assay: Antagonist activity at Gal4-tagged human RXRbeta receptor expressed in human HeLa cells assessed as inhibition of CD3254-induced transcription at 1 uM by luciferase reporter assay; assay type: functional, cell-based; method in brief: as §1
[6] = biological target: T1, Retinoic acid receptor alpha/Retinoid X receptor alpha (Homo sapiens); assay: Activity at RARalpha/RXRalpha ligand binding domain assessed as stabilization of RXR helix H12 by fluorescence anisotropy in presence of 1 uM coactivator peptide TIF-NR2; assay type: protein-complex assay; method in brief: as §2

Row | SMILES | Activity [1] | Activity [2] | Activity [3] | Activity [4] | Activity [5] | Activity [6]
1 | CCCCCCOc1cc(-c2cc(/C=C/C(=O)O)ccc2O)cc2c1C(C)(C)CCC2(C)C | inactive | > 10% | Active | Active |  | 
2 | CCCCCOc1cc(-c2cc(/C=C/C(=O)O)ccc2O)cc2c1C(C)(C)CCC2(C)C | inactive | > 10% | Active | Active |  | 
3 | CCCCCOc1cc2c(cc1-c1cc(/C=C/C(=O)O)ccc1O)C(C)(C)CCC2(C)C | inactive | inactive |  | inactive | Active | 
4 | CCOc1cc(-c2cc(/C=C/C(=O)O)ccc2O)cc2c1C(C)(C)CCC2(C)C | inactive | > 10% | Active | Active |  | 
5 | COc1cc(-c2cc(/C=C/C(=O)O)ccc2O)cc2c1C(C)(C)CCC2(C)C | inactive | > 30% | Active | Active |  | 
6 | CCCCCCOc1cc2c(cc1-c1cc(/C=C/C(=O)O)ccc1O)C(C)(C)CCC2(C)C |  |  |  | inactive |  | 
7 | Cc1cc2c(cc1-c1cc(/C=C/C(=O)O)ccc1O)C(C)(C)CCC2(C)C |  |  |  |  |  | Active
8 | CCCOc1cc(-c2cc(/C=C/C(=O)O)ccc2O)cc2c1C(C)(C)CCC2(C)C | inactive | > 10% | Active | Active |  | 
9 | CCCCOc1cc(-c2cc(/C=C/C(=O)O)ccc2O)cc2c1C(C)(C)CCC2(C)C | inactive | > 10% | Active | Active |  | 
